# Data as given in publication PMC3501270 (Bioorganic & medicinal chemistry, 2012).
# Experiments:
# [1] = test system: Smo-633 receptor and βarr2-GFP; assay: Smo/βarr2-GFP translocation primary high-throughput confocal imaging assay; format: cell-based; conditions: U2OS cells stably expressing Smo-633 and βarr2-GFP; 5 µM, 6 hours
# wild-type Smo = wild-type Smo (Homo sapiens, UniProt Q99835); format: binding; conditions: 25 nM [3H]-cyclopamine; competitor 0 – 10 µM
# [2] = target: Smo-D473H mutant receptor (Homo sapiens, UniProt Q99835, D473H); format: binding; conditions: for displacement of [3H]-cyclopamine from Smo-D473H: U2OS cells overexpressing Smo-D473H, competitor up to 10 µM
# [3] = test system: Shh-induced Gli reporter activity; conditions: 1 µM concentration; cited from earlier work
# Hh-dependent hair growth = assay: Hh-dependent hair regrowth after depilation; format: in vivo, mouse; conditions: C57BL female mice, topical 30 µl of 0.5 mM daily for 2 weeks
# Outline: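 Eight-week-old female C57BL/6 mice in telogen phase had the dorsum shaved. The lower half of the shaved area was depilated with Nair for 2 min and rinsed with water. Test compound in 95% acetone/5% DMSO, or vehicle alone, was applied topically to the depilated skin. Brief 3% isoflurane anaesthesia was used for all procedures. Five mice per group; hair regrowth assessed at 2 weeks.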
# [4] = target: vasopressin2 receptor (V2R) (Homo sapiens, UniProt P30518); assay: V2R/βarr2-GFP aggregation control assay; format: cell-based; conditions: arginine vasopressin stimulated cells; Supplementary Figure 3
# [5] = Storage stability in solution; format: physicochemical; conditions: room temperature, DMSO or methanolic solution, 1 week
# Chain of wild-type Smo (Q99835 28-787): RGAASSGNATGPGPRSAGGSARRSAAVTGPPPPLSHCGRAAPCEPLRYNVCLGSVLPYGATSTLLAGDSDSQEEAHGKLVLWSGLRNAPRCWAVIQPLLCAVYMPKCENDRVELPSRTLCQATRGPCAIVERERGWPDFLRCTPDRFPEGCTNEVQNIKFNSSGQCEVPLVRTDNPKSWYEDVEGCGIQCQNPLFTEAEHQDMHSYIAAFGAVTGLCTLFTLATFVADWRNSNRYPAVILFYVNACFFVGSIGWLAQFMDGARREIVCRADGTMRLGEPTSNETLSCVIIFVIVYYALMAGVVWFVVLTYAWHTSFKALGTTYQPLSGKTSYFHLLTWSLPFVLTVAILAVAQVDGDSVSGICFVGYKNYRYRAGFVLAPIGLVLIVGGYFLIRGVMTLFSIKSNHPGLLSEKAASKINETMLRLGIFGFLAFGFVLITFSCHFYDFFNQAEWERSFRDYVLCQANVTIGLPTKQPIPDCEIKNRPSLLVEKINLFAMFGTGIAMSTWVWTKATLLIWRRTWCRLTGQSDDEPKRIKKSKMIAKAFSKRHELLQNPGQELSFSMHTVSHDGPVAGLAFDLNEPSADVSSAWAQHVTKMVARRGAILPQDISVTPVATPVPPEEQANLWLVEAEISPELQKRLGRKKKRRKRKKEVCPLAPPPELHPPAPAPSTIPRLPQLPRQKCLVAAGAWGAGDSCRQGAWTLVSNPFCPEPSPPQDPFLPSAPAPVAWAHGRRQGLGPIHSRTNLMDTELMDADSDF
# Chain of Smo-D473H mutant receptor (Q99835 28-787 D473H): as the sequence (Q99835 28-787) above, with D446H counted along it
# Chain of vasopressin2 receptor (V2R) (P30518 whole entry, species assumed): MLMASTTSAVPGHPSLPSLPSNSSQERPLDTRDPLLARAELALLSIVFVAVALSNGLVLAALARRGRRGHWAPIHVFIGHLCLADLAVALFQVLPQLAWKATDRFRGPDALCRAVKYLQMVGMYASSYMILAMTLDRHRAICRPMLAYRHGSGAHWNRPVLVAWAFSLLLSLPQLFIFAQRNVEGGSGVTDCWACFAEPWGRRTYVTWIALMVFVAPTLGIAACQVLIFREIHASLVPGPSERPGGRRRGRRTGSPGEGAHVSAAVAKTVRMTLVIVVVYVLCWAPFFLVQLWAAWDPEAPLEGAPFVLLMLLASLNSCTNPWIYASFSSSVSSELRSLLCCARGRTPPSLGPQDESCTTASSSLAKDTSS
displacement of [3H]-cyclopamine from wild-type Smo (wild-type Smo),displacement of [3H]-cyclopamine from Smo-D473H [2],"binding affinity to the mutant receptor (Ki not determinable) ([2]; Smo-D473H, up to 10 uM)","right shift in affinity, SmoD473H versus wild-type Smo ([2]; ratio of Ki mutant / wild-type)",aggregation of V2R and βarr2-GFP [4],activity after storage in solution [5],SMILES,inhibition of intracellular βarr2-GFP aggregation [1],inhibition of Gli-reporter activity at 1 µM [3],Hh-induced hair growth (Hh-dependent hair growth)
completely displaced,largely ineffective,too weak,–,–,–,"Cc1c(C(=O)Nc2ccc(N3C[C@@H](C)O[C@@H](C)C3)nc2)cccc1-c1ccc(OC(F)(F)F)cc1 [LDE-225, Erismodegib]",–,–,–
completely displaced,completely displace,–,approximately 13 fold,not inhibited,retained activity,O=C(NC1CCN(Cc2ccc(N3CCC(NC(=O)c4cccc(-c5cccnc5)c4)CC3)nc2)CC1)c1cccc(-c2cccnc2)c1 [Compound A8],confirmed,–,largely inhibited
completely displaced,only partially displaced,–,–,–,–,"CS(=O)(=O)c1ccc(C(=O)Nc2ccc(Cl)c(-c3ccccn3)c2)c(Cl)c1 [GDC-0449, Vismodegib]",–,–,–

SMILES,displacement of [3H]-cyclopamine from wild-type Smo (wild-type Smo),displacement of [3H]-cyclopamine from Smo-D473H [2],"binding affinity to the mutant receptor (Ki not determinable) ([2]; Smo-D473H, up to 10 uM)","right shift in affinity, SmoD473H versus wild-type Smo ([2]; ratio of Ki mutant / wild-type)",aggregation of V2R and βarr2-GFP [4],activity after storage in solution [5],inhibition of intracellular βarr2-GFP aggregation [1],inhibition of Gli-reporter activity at 1 µM [3],Hh-induced hair growth (Hh-dependent hair growth)
CC1=C2C[C@H]3[C@@H](CC=C4C[C@@H](O)CC[C@@]43C)[C@@H]2CC[C@]12O[C@@H]1C[C@H](C)CN[C@H]1[C@H]2C [cyclopamine],completely displaced,completely displace,–,–,–,–,inhibits the aggregation of βarr2-GFP,strong inhibition,–
